Tests used:
Format in all cases: functional
MDA-MB-231 = experiment: Cytotoxicity against human MDA-MB-231 cells by SRB method
Method in brief: (§1)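 Human tumour lines (breast MDA-MB-231, lung A-549, colon HT-29) seeded in 96-well plates and left 24 h, then given vehicle or compound at 10 to 0.0026 µg/mL (10 dilutions) for 72 h. Read-out by SRB: PBS washes, 1% glutaraldehyde fix 15 min, 0.4% SRB in 1% acetic acid 30 min RT, dye extracted into 10 mM Tris base, A490. A time-zero plate was read before treatment.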

A549 = experiment: Cytotoxicity against human A549 cells by SRB method; method in brief: as §1
HT-29 = experiment: Cytotoxicity against human HT29 cells by SRB method; settings: for CC50: read-out: LC50 (the source's name); method in brief: as §1
[1] = read-out: LC50 (the source's name)

Row | SMILES | GI50 (MDA-MB-231) [µM] | GI50 (A549) [µM] | GI50 (HT-29) [µM] | TGI (HT-29) [µM] | CC50 (HT-29) [µM] | TGI (MDA-MB-231) [µM] | CC50 (MDA-MB-231; [1]) [µM] | TGI (A549) [µM] | CC50 (A549; [1]) [µM]
1 | COc1c(C)c(O)c2c(c1O)[C@@H]1C3=Cc4c(OC(C)=O)c(C)c5c(c4[C@H](COCc4ccccc4)N3[C@@H](C#N)[C@H](C2=O)N1C)OCO5 | 5.63 | 6.57 | 4.06 | 6.72 | 14.5 | – | – | – | –
2 | C/C=C(/C)C(=O)OC[C@H]1c2c(c(OC(C)=O)c(C)c3c2OCO3)C=C2[C@H]3c4c(O)c(OC)c(C)c(O)c4C(=O)[C@@H](C(=O)N21)N3C | 14 | 7.73 | 11.1 | – | – | – | – | – | –
3 | COc1c(C)cc2c(c1OCc1ccccc1)[C@@H]1C3=Cc4c(OC(C)=O)c(C)c(OC)c(OC)c4[C@H](COCc4ccccc4)N3[C@@H](C#N)[C@H](C2)N1C | 0.26 | 0.24 | 0.2 | 0.26 | 0.36 | 0.35 | 0.48 | 0.3 | 0.41
4 | C/C=C(/C)C(=O)OC[C@H]1C2=C(C=C3[C@H]4c5c(O)c(OC)c(C)c(O)c5C(=O)[C@@H](C(=O)N31)N4C)C(=O)C(C)=C(OC)C2=O [CRIBROSTATIN 5] | 4.49 | 7.09 | 6.74 | 7.43 | – | – | – | 11.6 | –
